Calls of active or inactive are those of the source. The rule behind the calls is not given here.

Series [1] is described as follows: Absorption property of the compound in DMSO assessed as soret band absorption coefficient by UV-visible spectrophotometric method. The class given is physicochemical. Put shortly: (§1)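 UV–visible absorption spectra recorded in DMSO at concentrations 1, 2, 4, 6, 8, 10 µM, with the concentration dependence used to follow aggregation.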
The nature of series [2]: Absorption property of the compound in DMSO assessed as Q band absorption coefficient by UV-visible spectrophotometric method. The class given is physicochemical. The method in brief:
as §1

Series [3] in a line: Dark toxicity in human HeLa cells assessed as reduction in cell viability after 24 hrs by MTT assay. The class given is cell-based. Put shortly:
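HeLa cells in DMEM with 10% FBS (37 °C, 5% CO2) were seeded at 2 × 10^4 cells/well and attached for 24 h. Compound at a range of final concentrations was taken up for 24 h in the dark, cells were washed with PBS and left unirradiated. MTT viability was read 24 h later as % survival normalised to no-drug cells. Triplicate experiments.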

In series [4] the test system is HeLa. The experiment in a line: Phototoxicity against human HeLa cells assessed as reduction in cell viability preincubated for 24 hrs followed by irradiated with 16 J/cm2 of 650 nanometer laser light measured after 24 hrs by MTT assay. Format: functional, cell-based. Particulars: light or radiation study. The method in brief: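 HeLa cells at 2 × 10^4 cells/well were attached for 24 h and given compound at a range of final concentrations for 24 h in the dark. After two PBS washes, cells were irradiated with a 650 nm Nd:YAG laser (doses 0–16 J/cm²). MTT viability was read 24 h later as % survival normalised to no-drug cells. Triplicate experiments.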
(In general: Tetrazolium dyes change colour on reduction, which living cells bring about.)

Series [5] in a line: Absorption property of the compound in DMSO assessed as Q band molar attenuation coefficient by UV-visible spectrophotometric method. Format: physicochemical. Put shortly: as §1
Series [6] is described as follows: Absorption property of the compound in DMSO assessed as Q band wavelength molar absorption coefficient by UV-visible spectrophotometric method. Format: physicochemical. The method in brief:
as §1

Series [7] can be described thus: Absorption property of the compound in DMSO assessed as Q band maximum absorption wavelength by UV-visible spectrophotometric method. Format: physicochemical. Put shortly:
as §1

The nature of series [8]: Induction of singlet oxygen generation in DMF solution assessed as singlet oxygen quantum yield irradiated with 650 nanometer laser light by DPBF-based assay. Format: functional.
Series [9] is described as follows: Emission property of the compound in DMSO assessed as stokes shift by fluorescence spectrophotometric method. Format: physicochemical. The method in brief: (§2)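 Fluorescence spectra recorded on a spectrofluorometer with slits of 1 nm for excitation and 1 or 2 nm for emission.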
Series [10] can be described thus: Absorption property of the compound in DMSO assessed as soret band maximum absorption wavelength by UV-visible spectrophotometric method. The class given is physicochemical. The method in brief:
as §1

Series [11] in a line: Absorption property of the compound in DMSO assessed as soret band wavelength molar absorption coefficient by UV-visible spectrophotometric method. Format: physicochemical. The method in brief: as §1
Series [12] can be described thus: Emission property of the compound in DMSO assessed as maximum excited state emission wavelength at 4 uM by fluorescence spectrophotometric method. Format: physicochemical. Put shortly: as §2
A short description of series [13]: Emission property of the compound in DMSO assessed as maximum emission wavelength at 4 uM by fluorescence spectrophotometric method. Format: physicochemical. The method in brief:
as §2

Series [14] can be described thus: Drug localization in cytoplasm of human HeLa cells at 5 uM incubated for 4 hrs in dark by Hoechst 33342 staining based confocal fluorescence microscopy. The class given is ADME, subcellular. The method in brief:
(§3)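 HeLa cells at 1 × 10^5 cells/mL on poly-L-lysine coverslips for 24 h, then 5 µM drug for 4 h in the dark at 37 °C. Nuclei were stained with Hoechst 33342 for 10 min at 37 °C, and cells fixed in 4% paraformaldehyde at 4 °C for 30 min. Confocal imaging: drug excited at 417 nm, emission 600–700 nm; Hoechst excited at 350 nm, emission 450–500 nm.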

Series [15] deals with HeLa. Put plainly: Photodynamic antitumor activity against human HeLa cells xenografted in BALB/c nude mouse assessed as reduction in tumor volume at 5 mg/kg, iv followed by laser light irradiation at 100 J/cm2.
Series [16] in a line: Drug localization in nuclear membrane of human HeLa cells at 5 uM incubated for 4 hrs in dark by Hoechst 33342 staining based confocal fluorescence microscopy. The class given is ADME, cell membranes. The method in brief: as §3

In the case of `C1=Cc2nc1c(-c1ccccc1)c1ccc([nH]1)c(-c1ccccc1)c1nc(c(-c3ccccc3)c3ccc([nH]3)c2-c2ccccc2)C(N2CCOCC2)=C1`, the Activity in [1] is 16.08 10^4/M/cm; in [2], 0.69 10^4/M/cm; in [5], 0.56 10^4/M/cm; in series [6], 650 nm; in series [7] it was 596 nm; in series [8], 0.25. Further, the Activity in series [9] is 13 nm; in series [10], 417 nm; in [11], 522 nm; in series [12], 417 nm; in [13] it was 663 nm. For the same compound, the concentration for half-maximal inhibition (IC50) at 24 h in series [3] amounted to 93.4 µM. Besides, the IC50 in series [4] came out at 5.06 µM.

For the compound `Cc1ccc(-c2c3nc(c(-c4ccc(C)cc4)c4ccc([nH]4)c(-c4ccc(C)cc4)c4nc(c(-c5ccc(C)cc5)c5ccc2[nH]5)C=C4N2CCCC2)C=C3)cc1`, the Activity is 16.52 10^4/M/cm in [1]; 0.58 10^4/M/cm in [2]; 0.34 10^4/M/cm in [5]; 666 nm in series [6]; 602 nm in series [7]; 0.54 in series [8]. Moreover, the Activity in [9] is recorded as 4 nm; in series [10], 414 nm; in series [11] it was 531 nm; in series [12], 414 nm; in series [13] it was 671 nm. Also, the IC50 at 24 h in series [3] worked out at 280 µM. Also, the half-inhibitory concentration (IC50) in series [4] amounted to 5.33 µM.

As for `COc1ccc(-c2c3nc(c(-c4ccc(OC)cc4)c4ccc([nH]4)c(-c4ccc(OC)cc4)c4nc(c(-c5ccc(OC)cc5)c5ccc2[nH]5)C=C4N2CCCC2)C=C3)cc1`, the Drug uptake entry in series [14] and in series [16] was “Active” throughout. Besides, the Activity is 13.43 10^4/M/cm in [1]; 0.68 10^4/M/cm in series [2]; 0.54 10^4/M/cm in series [5]; 668 nm in [6]; 603 nm in series [7]; 0.56 in series [8]. Further, the Activity in series [9] stood at 15 nm; in series [10] it was 417 nm; in series [11], 535 nm; in series [12] it was 417 nm; in [13], 683 nm. Besides, the IC50 at 24 h in series [3] is 387 µM. The IC50 in series [4] stood at 4.38 µM. For the same compound, the outcome in series [15] was Active.

In the case of `C1=Cc2nc1c(-c1ccccc1)c1ccc([nH]1)c(-c1ccccc1)c1nc(c(-c3ccccc3)c3ccc([nH]3)c2-c2ccccc2)C(N2CCCC2)=C1`, the Activity in [1] was 14.53 10^4/M/cm; in series [2], 0.44 10^4/M/cm; in [5], 0.25 10^4/M/cm; in series [6], 664 nm; in series [7], 601 nm; in series [8], 0.43. The Activity in series [9] stood at 1 nm; in series [10] it was 412 nm; in [11], 528 nm; in series [12] it was 412 nm; in series [13] it was 665 nm. Besides, the 50% inhibitory concentration (IC50) at 24 h in series [3] stood at 172 µM. In addition, in series [4], the concentration for half-maximal inhibition (IC50) is 4.56 µM.

As for `C1=Cc2nc1c(-c1ccccc1)c1ccc([nH]1)c(-c1ccccc1)c1nc(c(-c3ccccc3)c3ccc([nH]3)c2-c2ccccc2)C(N2CCCCC2)=C1`, the Activity in series [1] was 8.32 10^4/M/cm; in series [2], 0.27 10^4/M/cm; in series [5] it was 0.16 10^4/M/cm; in series [6], 650 nm; in [7], 596 nm; in series [8], 0.19. Moreover, the Activity in [9] is 19 nm; in [10], 412 nm; in series [11] it was 524 nm; in series [12] it was 412 nm; in [13], 669 nm. The 50% inhibitory concentration (IC50) at 24 h in series [3] is 110 µM. The half-inhibitory concentration (IC50) in series [4] came to 5.56 µM.

As to `COC(C)c1c(C)c2cc3nc(cc4[nH]c(cc5nc(cc1[nH]2)C(C)=C5C(C)O)c(C)c4CCC(=O)O)C(CCC(=O)O)=C3C` (centres undefined), in [3], the half-maximal inhibitory concentration (IC50) at 24 h worked out at 345 µM. In addition, in [4], the IC50 was determined as 9.46 µM. For the same compound, the Activity in [8] was 0.18.

As for `Clc1ccc(-c2c3nc(c(-c4ccc(Cl)cc4)c4ccc([nH]4)c(-c4ccc(Cl)cc4)c4nc(c(-c5ccc(Cl)cc5)c5ccc2[nH]5)C=C4N2CCCC2)C=C3)cc1`, the Activity in series [1] was 14.75 10^4/M/cm; in series [2] it was 0.73 10^4/M/cm; in series [5], 0.67 10^4/M/cm; in [6], 648 nm; in [7] it was 594 nm; in series [8] it was 0.2. In addition, the Activity in [9] amounted to 17 nm; in series [10] it was 412 nm; in series [11], 521 nm; in series [12], 412 nm; in [13] it was 665 nm. Further, the concentration for half-maximal inhibition (IC50) at 24 h in [3] was 81.6 µM. The IC50 in series [4] was determined as 6.43 µM.

The term IC50 denotes the concentration needed to halve the response being measured.
